Test results as given in ChEMBL document CHEMBL1125559, “Analogues of platelet activating factor. 7. Bis-aryl amide and bis-aryl urea receptor antagonists of PAF” (J Med Chem, 1992).
pIC50: −log10 of the molar value.

What was measured:
[1] = tested on: Mus musculus; assay: Compound was evaluated for PAF-induced lethality in mouse (intraperitoneally at a dose of 1.0 mg/kg in saline 0.5 hr before lethal intravenous PAF challenge 75-150 mg/kg); assay type: ADME, organism-based; design: dose 1 mg/kg, route intraperitoneal; conditions: in vivo
Summary of the method: (§1)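 Female Swiss-Webster mice (20-25 g) received test compound ip in saline (10 mL/Kg); controls got saline alone. The PAF dose was chosen daily from small pilot groups. Survival was scored at 1.5 h and recorded as dead/total.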

[2] = organism: Oryctolagus cuniculus; assay: Concentration required to inhibit PAF (5*10e-8 M) induced platelet aggregation in rabbit platelet rich plasma(PRP) by 50%; assay type: functional, organism-based
Summary of the method: (§2)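 Rabbit PRP came from blood spun at 800 rpm for 15 min at room temperature, with platelet counts of 350 000–550 000/µL. PRP was equilibrated 1–2 min at 37 °C in an aggregometer. It was preincubated 5 min with test compound (final 10^-8 to 10^-5 M; methanol stock diluted in saline) or saline, then challenged with L-C16-PAF. IC50 was taken from concentration–response curves of aggregation magnitude and averaged over separate determinations.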

[3] = tested on: Mus musculus; assay: Compound was evaluated for PAF-induced lethality in mouse (intraperitoneally at a dose of 1.0 mg/kg in saline 0.5 hr before lethal intravenous PAF challenge 75-150 mg/kg); 14/24; assay type: ADME, organism-based; design: dose 1 mg/kg; conditions: in vivo; summary of the method: as §1
[4] = organism: Oryctolagus cuniculus; assay: Concentration required to inhibit PAF (1*10e-7 M) induced platelet aggregation in rabbit platelet rich plasma(PRP) by 50%; assay type: functional, organism-based; summary of the method: as §2
[5] = tested on: Mus musculus; assay: Compound was evaluated for PAF-induced lethality in mouse (intraperitoneally at a dose of 1.0 mg/kg in saline 0.5 hr before lethal intravenous PAF challenge 75-150 mg/kg); 12/12; assay type: ADME, organism-based; design: dose 1 mg/kg; conditions: in vivo; summary of the method: as §1
[6] = tested on: Mus musculus; assay: Compound was evaluated for PAF-induced lethality in mouse (intraperitoneally at a dose of 1.0 mg/kg in saline 0.5 hr before lethal intravenous PAF challenge 75-150 mg/kg); 9/23; assay type: ADME, organism-based; design: dose 1 mg/kg, route intravenous; conditions: in vivo; summary of the method: as §1
[7] = organism: Oryctolagus cuniculus; assay: Concentration required to inhibit PAF (5*10e-8 M) induced platelet aggregation in rabbit platelet rich plasma(PRP) by 50% at 10 uM; assay type: functional
[8] = organism: Oryctolagus cuniculus; assay: Concentration required to inhibit PAF (5*10e-8 M) induced platelet aggregation in rabbit platelet rich plasma(PRP) by 50% at 10 uM; NI= No inhibition; assay type: functional, organism-based
[9] = tested on: Mus musculus; assay: Compound was evaluated number of mouse dead out of total (intraperitoneally at a dose of 1.0 mg/kg in saline 0.5 hr before lethal intravenous PAF challenge 75-150 mg/kg); 6/12; assay type: ADME, organism-based; design: dose 1 mg/kg, route intravenous; conditions: in vivo; summary of the method: as §1
[10] = tested on: Mus musculus; assay: Compound was evaluated for PAF-induced lethality in mouse (intraperitoneally at a dose of 1.0 mg/kg in saline 0.5 hr before lethal intravenous PAF challenge 75-150 mg/kg); 11/14; assay type: ADME, organism-based; design: dose 1 mg/kg; conditions: in vivo; summary of the method: as §1
[11] = tested on: Mus musculus; assay: Compound was evaluated for PAF-induced lethality in mouse (intraperitoneally at a dose of 1.0 mg/kg in saline 0.5 hr before lethal intravenous PAF challenge 75-150 mg/kg); 16/27; assay type: ADME, organism-based; design: dose 1 mg/kg; conditions: in vivo; summary of the method: as §1
[12] = tested on: Mus musculus; assay: Compound was evaluated for PAF-induced lethality in mouse (intraperitoneally at a dose of 1.0 mg/kg in saline 0.5 hr before lethal intravenous PAF challenge 75-150 mg/kg); 5/12; assay type: ADME, organism-based; design: dose 1 mg/kg, route intravenous; conditions: in vivo; summary of the method: as §1
[13] = tested on: Mus musculus; assay: Compound was evaluated for PAF-induced lethality in mouse (intraperitoneally at a dose of 1.0 mg/kg in saline 0.5 hr before lethal intravenous PAF challenge 75-150 mg/kg); 10/17; assay type: ADME, organism-based; design: dose 1 mg/kg; conditions: in vivo; summary of the method: as §1
[14] = tested on: Mus musculus; assay: Compound was evaluated for PAF-induced lethality in mouse (intraperitoneally at a dose of 1.0 mg/kg in saline 0.5 hr before lethal intravenous PAF challenge 75-150 mg/kg); 9/24; assay type: ADME, organism-based; design: dose 1 mg/kg; conditions: in vivo; summary of the method: as §1
[15] = tested on: Mus musculus; assay: Compound was evaluated for PAF-induced lethality in mouse (intraperitoneally at a dose of 1.0 mg/kg in saline 0.5 hr before lethal intravenous PAF challenge 75-150 mg/kg); 11/13; assay type: ADME, organism-based; design: dose 1 mg/kg; conditions: in vivo; summary of the method: as §1

SMILES | Lethality [1] [%] | pIC50 [2] | other results
CCCCCCCCCCCCCCOc1ccc(CCCN(C(C)=O)c2cccc(C[n+]3csc(C)c3)c2)cc1.[Br-] | 58 | 5.51 | Dead/total [3]: 14
CCCCCCCCCCCCCCOc1ccc(CN(C(C)=O)c2cccc(C[n+]3csc(C)c3)c2)cc1C(C)(C)C |  |  | pIC50 [4]: 6.46
CCCCCCCCCCCCCCOc1cccc(CC(=O)Nc2cccc(C[n+]3csc(C)c3)c2)c1.[Br-] | 100 | 6.26 | Dead/total [5]: 12
CCCCCCCCCCCCCCOc1ccc(NC(=O)c2cccc(C[n+]3csc(C)c3)c2)cc1 |  | 5.57 | 
CCCCCCCCCCCCCCOc1ccc(C)cc1CN(C(C)=O)c1cccc(C[n+]2csc(C)c2)c1.[Br-] | 39 | 5.82 | Dead/total [6]: 9
CCCCCCCCCCCCCCOc1c(OC)cc(CN(C(C)=O)c2cccc(C[n+]3csc(C)c3)c2)cc1OC |  | 6.24 | 
CCCCCCCCCCCCCCOc1cccc(CC(=O)Nc2ccccc2C[n+]2csc(C)c2)c1.[Br-] |  |  | Inhibition [7]: 23%
CCCCCCCCCCCCCCOc1ccc(CN(C(C)=O)c2ccc(C[n+]3csc(C)c3)cc2)cc1 |  | 5.68 | 
CCCCCCCCCCCCCCOc1ccc(CNC(=O)c2cccc(C[n+]3csc(C)c3)c2)cc1 |  | 6.40 | 
CCCCCCCCCCCCCCOc1ccc(CC(=O)Nc2ccccc2C[n+]2csc(C)c2)cc1.[Br-] |  |  | IC50 [8]: Not Active
CCCCCCCCCCCCCCOc1c(C)cc(CNC(=O)c2cccc(C[n+]3csc(C)c3)c2)cc1C |  | 5.51 | 
CCCCCCCCCCCCOc1ccc(CC(=O)Nc2cccc(C[n+]3csc(C)c3)c2)cc1.[Br-] | 55 | 5.54 | Dead/total [9]: 6
CCCCCOc1c(OC)cc(CN(C(C)=O)c2cccc(C[n+]3csc(C)c3)c2)cc1OC |  | 5.64 | 
CCCCCCCCCCCCCCOc1ccc(CN(C(=O)CCC)c2cccc(C[n+]3csc(C)c3)c2)cc1.[Br-] | 79 | 6.59 | Dead/total [10]: 11
CCCCCCCCCCCCCCOc1ccc(CNC(=O)c2cccc(C[n+]3csc(C)c3)c2)cc1C(C)(C)C |  | 5.46 | 
CCCCCCCCCCCCCCOc1ccc(OC)cc1CN(C(C)=O)c1cccc(C[n+]2csc(C)c2)c1.[Br-] | 59 | 6.49 | Dead/total [11]: 16
CCCCCCCCCCCCCCOc1ccc(CCC(=O)Nc2cccc(C[n+]3csc(C)c3)c2)cc1.[Br-] | 50 | 5.14 | Dead/total [12]: 5
CCCCCCCCCCCCCCOc1ccc(CN(C(C)=O)c2cccc(C[n+]3csc(C)c3)c2)cc1Cl.[Br-] | 59 | 6.89 | Dead/total [13]: 10
CCCCCCCCCCCCCCOc1ccc(CN(C(C)=O)c2cccc(C[n+]3csc(C)c3)c2)cc1.[Br-] | 38 | 6.59 | Dead/total [14]: 9
CCCCCCCCCCCCCCOc1ccc(NC(=O)Nc2cccc(C[n+]3csc(C)c3)c2)cc1 |  | 5.82 | 
CCCCCCCCCCCCCCOc1ccc(C(=O)Nc2cccc(C[n+]3csc(C)c3)c2)cc1 |  | 5.23 | 
CCCCCCCCCCCCCCOc1c(CN(C(C)=O)c2cccc(C[n+]3csc(C)c3)c2)cccc1OC.[Br-] | 85 | 5.60 | Dead/total [15]: 11
CCCCCCCCCCCCCCCCOc1ccc(OCC(=O)Nc2ccccc2C[n+]2csc(C)c2)cc1 |  | 4.95 | 
